Screens from PubChem BioAssay.
Diaphorase act = activates diaphorase or chemically reduces, flagging diaphorase assay artifacts; Diaphorase/resazurin coupled assay, resorufin fluorescence, 16 min; hits give high values; 1 = vehicle wells, 0 = NADH-free wells; activation factor at 20 µM; 190,000 compounds, 0.005% hits; AID 1229;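 active = diaphorase activity raised at least twofold by the compound at 20 µM; inactive = activation factor below 2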
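Test system: Clostridium kluyveri diaphorase, purified enzyme. Buffer or medium: 50 mM HEPES pH 7.4 buffer plus MgCl2 and Tween 20. Also added: 0.114 mM NADH and 0.1 mM resazurin, final amounts. Dosing: compound 20 µM once, DMSO 1%. Schedule: 16 min enzyme reaction, ambient temperature. Detection: fluorescence of resorufin, 544 nm excitation, 590 nm emission.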
HKDC1 inh = inhibitors of human hexokinase HKDC1. Q2TB90. inhibition, % at 20 µM. 340,000 compounds, 0.16% hits. recombinant HKDC1, G6PDH/diaphorase resazurin coupled fluorescence;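 active = inhibition above about 35% when tested at 20 µM, limit read from the data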
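test system = in-house recombinant HK5 (HKDC1) enzyme | amount = HKDC1 at 5 µg/mL | control set = DMSO-enzyme wells negative, buffer-substituted wells positive | compound = one dose of 20 µM, 1% DMSO | schedule = reaction time 90 min, room temperature, protected from light | technique = resorufin fluorescence at 613 nm | reagent = glucose with 1 mM ATP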
PfGluPho inh = PfG6PD (Plasmodium falciparum) enzyme inhibition. PfGluPho enzyme, NADPH resazurin-diaphorase fluorescence. inhibition, % at 20 µM. 350,000 compounds, 0.78% hits. AID 504690;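 active = inhibition reaching at least a set limit at 20 µM in the primary screen, cut at about 59% in these data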
G6PDH CS = L. mesenteroides G6PDH inhibition counter-screen; 200,000 compounds, 0.12% hits; Purified L. mesenteroides G6PDH, diaphorase/resazurin coupled fluorescence, 45 min; inhibition, % at 5 µM; AID 1020; in the data active = inhibition above about 50%
Diaphorase inh = inhibits diaphorase or chemically oxidizes, flagging diaphorase assay artifacts. diaphorase resazurin-to-resorufin fluorescence, NADH, 16 min; bacterial (C. kluyveri) enzyme, not human. inhibition, % at 20 µM. 190,000 compounds, 0.69% hits. AID 1217;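 active = primary screen inhibition at 20 µM above a set limit, cut at about 50% in these data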
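Test system: diaphorase enzyme from Clostridium kluyveri; amount: diaphorase at 0.14 U/mL in enzyme working solution; detection: fluorescence of resorufin formed from resazurin, Ex 544/Em 590 nm; times: reaction incubation of 16 min at room temperature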
PfG6PD confirm = PfG6PD inhibition, single-dose confirmed; shares compounds with PfGluPho inh; recombinant PfGluPho, NADPH-diaphorase-resazurin fluorescence; inhibition, % at 20 µM; 2,400 compounds, 34% hits; AID 504753;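 active = inhibition of at least 50% at 20 µM in any single replicate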
Diaph ctr 10uM = counter-screen for P. falciparum G6PD inhibitors: diaphorase inhibitors, oxidizers; AID 504862; inhibition, % at 20 µM; 820 compounds, 39% hits; diaphorase-coupled resazurin reduction, fluorescence, NADPH 10 uM; shares compounds with PfGluPho inh;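 active = average inhibition reaching 50% or more with the compound at 20 µM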;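 also: resorufin red fluorescence formed as diaphorase reduces resazurin using NADPH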
Diaph ctr 30uM = inhibits diaphorase or oxidizes, flagging false PfG6PD hits | shares compounds with PfGluPho inh | Diaphorase/resazurin coupled assay, resorufin fluorescence, 30 uM NADPH | inhibition, % at 20 µM | 820 compounds, 29% hits | AID 504863;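 active = inhibition averaging 50% or more, tested at 20 µM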
Hits are given with their value. A selection: hits, their analogues and other compounds. The true share with any hit is near 1.2%.

How did CCC(NC(=O)C1C2C=CC(C2)C1C(=O)O)c1ccc(C)cc1 (stereo unspecified) do in these assays?
HKDC1 inh: inactive; PfGluPho inh: inactive

How did COc1ccc(Nc2cc(C)c3ccc(O)cc3n2)cc1 do in these assays?
HKDC1 inh: inactive; PfGluPho inh: 72; PfG6PD confirm: inactive

How did Cc1ccc(C2CC(=O)N3CN(Cc4ccco4)CSC3=C2C#N)cc1 (stereo unspecified) do in these assays?
Diaphorase act: inactive; HKDC1 inh: inactive; PfGluPho inh: inactive; G6PDH CS: inactive; Diaphorase inh: inactive

Results for CC1(C)Cc2c(c(N3CCOCC3)nc3sc(C(=O)N4CCCCC4)c(N)c23)CO1 ?
Diaphorase act: inactive; HKDC1 inh: inactive; PfGluPho inh: 68.3; G6PDH CS: inactive; Diaphorase inh: inactive; PfG6PD confirm: inactive

What do the screens show for `CC1(c2nnc(-c3cccc(Cl)c3)o2)CC(c2cccnc2)=NO1` (stereo unspecified)?
HKDC1 inh: inactive; PfGluPho inh: inactive

Results for Cc1cccc(-n2c(C)cc(C(=O)NC3CCCCC3)c2C)c1 ?
Diaphorase act: inactive; HKDC1 inh: inactive; PfGluPho inh: inactive; G6PDH CS: inactive; Diaphorase inh: inactive

What do the screens show for `Clc1ccc(-c2nc3ccc(Cl)cn3c2Cc2ccccc2)cc1`?
PfGluPho inh: 102; PfG6PD confirm: inactive

Results for CN(C)c1cccc2c1c(NC(=O)c1ccc(F)cc1)nn2C ?
HKDC1 inh: inactive; PfGluPho inh: 74; PfG6PD confirm: 57; Diaph ctr 10uM: inactive; Diaph ctr 30uM: inactive

How did COc1ccc(Cl)cc1NC(=O)c1cccc([N+](=O)[O-])c1O do in these assays?
HKDC1 inh: inactive; PfGluPho inh: 76.9; PfG6PD confirm: 57.4; Diaph ctr 10uM: inactive; Diaph ctr 30uM: inactive

What do the screens show for `N#CC1=C2SCN(Cc3ccco3)CN2C(=O)CC1c1c(F)cccc1Cl` (stereo unspecified)?
Diaphorase act: inactive; HKDC1 inh: inactive; PfGluPho inh: 65.7; G6PDH CS: inactive; Diaphorase inh: inactive; PfG6PD confirm: inactive

How did CC(C)Cc1c2c([nH]c(=S)c1C#N)CCCC2 do in these assays?
Diaphorase act: inactive; HKDC1 inh: inactive; PfGluPho inh: 70; G6PDH CS: inactive; Diaphorase inh: inactive; PfG6PD confirm: inactive

What do the screens show for `CCOCCCN(C(=O)Cn1nnc(-c2ccc(C)o2)n1)C(C(=O)NCC1CCCO1)c1ccc(F)cc1` (stereo unspecified)?
HKDC1 inh: inactive; PfGluPho inh: inactive

Results for Cc1cccc(CN2C(=O)c3ccccc3Sc3ccc(C(=O)O)cc32)c1 ?
HKDC1 inh: inactive; PfGluPho inh: inactive

Results for Cc1ccc2nc(-c3ccccc3)cn2c1 ?
Diaphorase act: inactive; HKDC1 inh: inactive; PfGluPho inh: 79.0; G6PDH CS: inactive; Diaphorase inh: inactive; PfG6PD confirm: inactive

How did Nc1n[nH]c(=S)n1/N=C1/C(=O)Nc2ccccc21 do in these assays?
Diaphorase act: inactive; HKDC1 inh: inactive; PfGluPho inh: 73; G6PDH CS: inactive; Diaphorase inh: 79; PfG6PD confirm: inactive

How did CC(=O)C1C(=O)c2c(cccc2[N+](=O)[O-])C1=Nc1ccc(S(N)(=O)=O)cc1 (stereo unspecified) do in these assays?
Diaphorase act: inactive; HKDC1 inh: inactive; PfGluPho inh: inactive; G6PDH CS: inactive; Diaphorase inh: inactive

What do the screens show for `Cc1ccc2nc(-c3ccc(-c4ccccn4)s3)cn2c1`?
HKDC1 inh: inactive; PfGluPho inh: 64.6; PfG6PD confirm: inactive

Results for COc1cc(OC)c(C2CC(=O)N3CN(c4ccccc4)CSC3=C2C#N)cc1OC (stereo unspecified) ?
Diaphorase act: inactive; HKDC1 inh: inactive; PfGluPho inh: 81; G6PDH CS: inactive; Diaphorase inh: inactive; PfG6PD confirm: 58; Diaph ctr 10uM: inactive; Diaph ctr 30uM: inactive

How did Cc1[nH]c(=S)c(C#N)c2c1CCCC2 do in these assays?
Diaphorase act: inactive; HKDC1 inh: inactive; PfGluPho inh: 81; G6PDH CS: inactive; Diaphorase inh: inactive; PfG6PD confirm: inactive

How did COc1ccccc1N1CSC2=C(C#N)C(c3ccc(SC)cc3)CC(=O)N2C1 (stereo unspecified) do in these assays?
Diaphorase act: inactive; HKDC1 inh: inactive; PfGluPho inh: 67; G6PDH CS: inactive; Diaphorase inh: 65; PfG6PD confirm: 52; Diaph ctr 10uM: inactive; Diaph ctr 30uM: inactive

How did Cc1cc(C(=O)Nc2ccc(N3CCCC3)c(Cl)c2)ccc1[N+](=O)[O-] do in these assays?
Diaphorase act: inactive; HKDC1 inh: inactive; PfGluPho inh: 67.4; G6PDH CS: inactive; Diaphorase inh: inactive; PfG6PD confirm: inactive

What do the screens show for `O=C(Nc1ccnn1C1CCN(Cc2ccc(CO)o2)CC1)c1ccc2c(c1)OCO2`?
HKDC1 inh: inactive; PfGluPho inh: inactive

How did N=c1ccn2c(n1)O[C@H]1[C@@H](CO)[C@H](O)O[C@H]12 do in these assays?
HKDC1 inh: inactive; PfGluPho inh: inactive

How did CN(C(=S)Nc1ccccc1)c1ccccc1 do in these assays?
Diaphorase act: inactive; HKDC1 inh: inactive; PfGluPho inh: inactive; G6PDH CS: inactive; Diaphorase inh: inactive

What do the screens show for `Cc1cnc(C=NNC(N)=S)c2cccc(N)c12`?
HKDC1 inh: inactive; PfGluPho inh: 106; PfG6PD confirm: 66; Diaph ctr 10uM: inactive; Diaph ctr 30uM: inactive

How did O=C1CCCC(=O)N1c1ccc(F)cc1 do in these assays?
HKDC1 inh: inactive; PfGluPho inh: inactive

Results for COc1ccc(C2CC(=O)N3C(=C2C#N)SCC3(O)c2ccccc2)cc1 (stereo unspecified) ?
Diaphorase act: inactive; HKDC1 inh: inactive; PfGluPho inh: inactive; G6PDH CS: inactive; Diaphorase inh: inactive

How did CC(C)Cn1c(CCNC(=O)c2ccco2)nc2ccccc21 do in these assays?
HKDC1 inh: inactive; PfGluPho inh: inactive

How did CCn1c(SCC(=O)Nc2ccc(C)cc2)nnc1-c1cnccn1 do in these assays?
HKDC1 inh: inactive; PfGluPho inh: 67.8; PfG6PD confirm: inactive

Results for Cn1c2ccccc2c(=O)c2ccc(C#CC3(N)CCCCC3)cc21 ?
HKDC1 inh: inactive; PfGluPho inh: inactive

Results for COc1ccc(S(=O)(=O)Oc2ccc3ccccc3c2)cc1 ?
Diaphorase act: inactive; HKDC1 inh: inactive; PfGluPho inh: inactive; G6PDH CS: inactive; Diaphorase inh: inactive

How did CN(C)c1ccc(C(=O)OCc2ccccc2)cc1 do in these assays?
Diaphorase act: inactive; HKDC1 inh: inactive; PfGluPho inh: inactive; G6PDH CS: inactive; Diaphorase inh: inactive

How did O=C(CCCN1C(=O)/C(=C/c2ccccc2Cl)SC1=S)NCCCN1CCOCC1 do in these assays?
HKDC1 inh: inactive; PfGluPho inh: inactive
